Measured values taken from ChEMBL document CHEMBL3098105, “7,7'-Diazaindirubin--a small molecule inhibitor of casein kinase 2 in vitro and in cells” (Bioorg Med Chem, 2014).
Activity calls are given as the source filed them. No cut-off for these calls is given here.

Tests used:
[1] = target: Fibroblast growth factor receptor 1 (Homo sapiens) (UniProt P11362); experiment: Inhibition of human FGFR1 assessed as residual activity at 1 uM relative to control
[2] = target: cAMP-dependent protein kinase catalytic subunit PRKX (Homo sapiens) (UniProt P51817); experiment: Inhibition of human PrKX assessed as residual activity at 1 uM relative to control
[3] = target: Proto-oncogene tyrosine-protein kinase Src (Homo sapiens) (UniProt P12931); experiment: Inhibition of SRC (unknown origin) assessed as residual activity at 10 uM relative to control
[4] = target: Ephrin type-A receptor 2 (Homo sapiens) (UniProt P29317); experiment: Inhibition of human EphA2 assessed as residual activity at 1 uM relative to control
[5] = target: Tyrosine-protein kinase Fgr (Homo sapiens) (UniProt P09769); experiment: Inhibition of FGR (unknown origin) assessed as residual activity at 1 uM relative to control
Chain of Tyrosine-protein kinase Fgr (Homo sapiens) (P09769 2-529 limits assumed): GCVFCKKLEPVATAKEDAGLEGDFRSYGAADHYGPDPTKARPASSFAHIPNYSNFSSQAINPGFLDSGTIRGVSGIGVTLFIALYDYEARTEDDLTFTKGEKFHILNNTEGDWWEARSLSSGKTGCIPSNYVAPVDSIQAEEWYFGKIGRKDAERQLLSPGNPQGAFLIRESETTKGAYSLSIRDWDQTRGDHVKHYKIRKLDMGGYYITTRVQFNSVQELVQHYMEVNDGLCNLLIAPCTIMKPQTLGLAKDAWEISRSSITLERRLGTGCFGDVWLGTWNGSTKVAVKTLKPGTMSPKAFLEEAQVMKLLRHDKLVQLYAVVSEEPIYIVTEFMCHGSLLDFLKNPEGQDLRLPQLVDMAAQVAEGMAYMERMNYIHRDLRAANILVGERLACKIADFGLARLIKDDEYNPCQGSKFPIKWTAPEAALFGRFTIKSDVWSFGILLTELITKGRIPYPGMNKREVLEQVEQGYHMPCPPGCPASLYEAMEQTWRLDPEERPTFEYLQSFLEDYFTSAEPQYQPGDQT

[6] = tested on: MOLT-4; experiment: Antiproliferative activity against human MOLT4 cells after 3 days by sulforhodamine B assay; type: functional; details: MOLT-4, 72 h
Outline: (§1)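 Tested in the NCI 60 cell line panel. GI50 is the concentration giving 50% inhibition of cell growth, and values are the mean of two series of tests.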

[7] = target: Ephrin type-B receptor 2 (Homo sapiens) (UniProt P29323); experiment: Inhibition of human EphB2 assessed as residual activity at 1 uM relative to control
[8] = target: Epidermal growth factor receptor (Homo sapiens) (UniProt P00533); experiment: Inhibition of human EGFR assessed as residual activity at 1 uM relative to control
Chain of Epidermal growth factor receptor (Homo sapiens) (P00533 whole entry): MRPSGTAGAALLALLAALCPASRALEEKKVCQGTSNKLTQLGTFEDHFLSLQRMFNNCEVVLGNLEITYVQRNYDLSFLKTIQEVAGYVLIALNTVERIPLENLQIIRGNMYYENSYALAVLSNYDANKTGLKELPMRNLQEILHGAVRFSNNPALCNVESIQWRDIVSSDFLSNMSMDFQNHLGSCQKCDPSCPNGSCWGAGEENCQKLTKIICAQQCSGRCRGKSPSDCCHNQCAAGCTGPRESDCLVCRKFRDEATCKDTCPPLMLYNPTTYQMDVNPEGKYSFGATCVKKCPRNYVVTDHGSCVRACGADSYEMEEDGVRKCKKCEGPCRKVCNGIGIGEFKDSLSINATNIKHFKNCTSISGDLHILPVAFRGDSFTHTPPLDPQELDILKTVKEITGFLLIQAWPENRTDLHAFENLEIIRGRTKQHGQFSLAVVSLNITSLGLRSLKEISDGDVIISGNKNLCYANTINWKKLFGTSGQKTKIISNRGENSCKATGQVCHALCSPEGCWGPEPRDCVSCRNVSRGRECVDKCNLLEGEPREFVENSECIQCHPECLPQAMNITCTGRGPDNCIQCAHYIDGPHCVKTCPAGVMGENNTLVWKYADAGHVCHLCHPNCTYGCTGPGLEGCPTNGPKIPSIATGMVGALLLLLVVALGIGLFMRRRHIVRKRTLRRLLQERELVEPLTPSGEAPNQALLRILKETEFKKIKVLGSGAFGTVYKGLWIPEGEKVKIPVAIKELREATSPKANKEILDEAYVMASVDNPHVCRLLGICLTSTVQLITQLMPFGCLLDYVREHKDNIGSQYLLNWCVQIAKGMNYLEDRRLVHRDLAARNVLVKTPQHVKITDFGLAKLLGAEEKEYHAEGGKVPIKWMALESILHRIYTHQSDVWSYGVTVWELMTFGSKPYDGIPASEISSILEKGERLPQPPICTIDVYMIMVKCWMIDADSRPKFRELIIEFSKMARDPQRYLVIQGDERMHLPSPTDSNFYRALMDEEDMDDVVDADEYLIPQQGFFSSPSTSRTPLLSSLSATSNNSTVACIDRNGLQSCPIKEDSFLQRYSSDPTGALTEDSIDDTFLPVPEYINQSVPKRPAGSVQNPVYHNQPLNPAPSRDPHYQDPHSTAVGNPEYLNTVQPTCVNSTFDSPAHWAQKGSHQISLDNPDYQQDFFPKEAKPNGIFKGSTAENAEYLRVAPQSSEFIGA

[9] = target: Vascular endothelial growth factor receptor 3 (Homo sapiens) (UniProt P35916); experiment: Inhibition of VEGF-R3 (unknown origin) assessed as residual activity at 1 uM relative to control
[10] = target: Tyrosine-protein kinase Lck (Homo sapiens) (UniProt P06239); experiment: Inhibition of human Lck assessed as residual activity at 1 uM relative to control
Chain of Tyrosine-protein kinase Lck (Homo sapiens) (P06239 2-509 limits assumed): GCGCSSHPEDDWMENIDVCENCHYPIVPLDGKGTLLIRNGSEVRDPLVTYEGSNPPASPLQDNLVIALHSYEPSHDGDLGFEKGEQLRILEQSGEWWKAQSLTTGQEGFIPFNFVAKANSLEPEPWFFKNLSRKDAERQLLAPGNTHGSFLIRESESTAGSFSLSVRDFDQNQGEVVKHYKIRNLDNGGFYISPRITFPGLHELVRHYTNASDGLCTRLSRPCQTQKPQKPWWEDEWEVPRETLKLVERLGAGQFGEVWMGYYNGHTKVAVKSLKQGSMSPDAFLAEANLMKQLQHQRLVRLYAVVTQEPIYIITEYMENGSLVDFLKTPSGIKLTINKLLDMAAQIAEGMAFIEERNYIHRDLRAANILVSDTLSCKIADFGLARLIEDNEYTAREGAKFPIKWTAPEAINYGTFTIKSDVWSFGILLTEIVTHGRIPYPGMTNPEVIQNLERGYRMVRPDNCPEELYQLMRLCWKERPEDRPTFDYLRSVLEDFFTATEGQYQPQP

[11] = target: Vascular endothelial growth factor receptor 2 (Homo sapiens) (UniProt P35968); experiment: Inhibition of human KDR assessed as residual activity at 1 uM relative to control
Chain of Vascular endothelial growth factor receptor 2 (Homo sapiens) (P35968 whole entry): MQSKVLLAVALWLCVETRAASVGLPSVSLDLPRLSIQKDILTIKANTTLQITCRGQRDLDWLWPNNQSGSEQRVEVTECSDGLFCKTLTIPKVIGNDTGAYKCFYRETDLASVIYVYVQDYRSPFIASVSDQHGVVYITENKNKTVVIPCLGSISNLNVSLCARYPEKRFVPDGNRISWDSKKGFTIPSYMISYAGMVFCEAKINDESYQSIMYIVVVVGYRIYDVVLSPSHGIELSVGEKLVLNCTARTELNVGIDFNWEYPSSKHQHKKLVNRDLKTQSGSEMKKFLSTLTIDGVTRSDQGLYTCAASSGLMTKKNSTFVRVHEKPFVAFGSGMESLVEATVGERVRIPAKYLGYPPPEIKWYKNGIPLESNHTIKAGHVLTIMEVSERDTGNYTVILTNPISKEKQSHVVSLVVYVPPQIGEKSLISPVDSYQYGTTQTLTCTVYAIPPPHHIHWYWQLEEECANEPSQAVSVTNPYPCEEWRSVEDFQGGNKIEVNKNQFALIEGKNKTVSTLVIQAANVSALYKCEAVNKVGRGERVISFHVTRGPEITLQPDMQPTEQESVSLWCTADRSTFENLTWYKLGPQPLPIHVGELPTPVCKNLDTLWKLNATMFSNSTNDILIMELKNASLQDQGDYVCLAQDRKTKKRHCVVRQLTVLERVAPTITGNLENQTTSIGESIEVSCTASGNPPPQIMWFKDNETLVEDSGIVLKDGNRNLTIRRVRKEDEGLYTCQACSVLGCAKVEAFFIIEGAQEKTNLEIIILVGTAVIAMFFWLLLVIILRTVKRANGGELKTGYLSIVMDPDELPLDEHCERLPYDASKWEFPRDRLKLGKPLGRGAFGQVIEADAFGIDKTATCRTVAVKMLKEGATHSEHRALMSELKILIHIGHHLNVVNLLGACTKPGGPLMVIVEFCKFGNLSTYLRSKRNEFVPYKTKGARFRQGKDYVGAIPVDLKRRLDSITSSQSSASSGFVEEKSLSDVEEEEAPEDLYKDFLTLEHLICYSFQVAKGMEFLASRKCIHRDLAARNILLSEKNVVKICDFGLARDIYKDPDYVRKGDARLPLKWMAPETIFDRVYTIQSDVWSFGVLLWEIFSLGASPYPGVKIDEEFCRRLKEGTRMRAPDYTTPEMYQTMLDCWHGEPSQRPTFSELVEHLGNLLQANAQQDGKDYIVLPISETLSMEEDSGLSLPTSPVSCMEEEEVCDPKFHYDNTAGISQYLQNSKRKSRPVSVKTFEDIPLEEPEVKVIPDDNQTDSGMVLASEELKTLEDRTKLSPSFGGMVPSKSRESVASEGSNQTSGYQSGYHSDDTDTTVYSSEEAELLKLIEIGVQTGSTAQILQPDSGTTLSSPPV

[12] = target: Mitogen-activated protein kinase kinase kinase 9 (Homo sapiens) (UniProt P80192); experiment: Inhibition of human MLK1 assessed as residual activity at 1 uM relative to control
[13] = target: Vascular endothelial growth factor receptor 2 (Homo sapiens) (UniProt P35968); experiment: Inhibition of VEGF-R2 (unknown origin) assessed as residual activity at 10 uM relative to control
[14] = target: Receptor tyrosine-protein kinase erbB-2 (Homo sapiens) (UniProt P04626); experiment: Inhibition of ERBB2 (unknown origin) assessed as residual activity at 1 uM relative to control
[15] = tested on: RPMI-8226; experiment: Antiproliferative activity against human RPMI8226 cells after 3 days by sulforhodamine B assay; type: functional; details: RPMI-8226, 72 h; outline: as §1
[16] = Antiproliferative activity against human RXF393 cells after 3 days by sulforhodamine B assay; type: functional; details: RXF 393, 72 h; outline: as §1
[17] = target: Protein kinase C eta type (Homo sapiens) (UniProt P24723); experiment: Inhibition of human PKCeta assessed as residual activity at 1 uM relative to control
[18] = target: Ephrin type-B receptor 4 (Homo sapiens) (UniProt P54760); experiment: Inhibition of human EphB4 assessed as residual activity at 1 uM relative to control
[19] = target: Fibroblast growth factor receptor 2 (Homo sapiens) (UniProt P21802); experiment: Inhibition of human FGFR2 assessed as residual activity at 1 uM relative to control
[20] = target: Cyclin-dependent kinase 1/cyclin B1 (Homo sapiens) (UniProt P06493+P14635); experiment: Inhibition of CDK1/CycB1 (unknown origin) assessed as residual activity at 1 uM relative to control; type: protein-complex assay
[21] = target: Serine/threonine-protein kinase BRSK1 (Homo sapiens) (UniProt Q8TDC3); experiment: Inhibition of human BrSK1 assessed as residual activity at 1 uM relative to control
[22] = target: Serine/threonine-protein kinase D2 (Homo sapiens) (UniProt Q9BZL6); experiment: Inhibition of human PKD2 assessed as residual activity at 1 uM relative to control
[23] = tested on: MCF7; experiment: Cell cycle arrest in human MCF7 cells assessed as accumulation at G2/M phase at 1 uM after 24 hrs using propidium iodide staining by FACS analysis (reference value: 22.13%); type: functional
[24] = target: Epidermal growth factor receptor (Homo sapiens) (UniProt P00533); experiment: Inhibition of EGF-R (unknown origin) assessed as residual activity at 10 uM relative to control
[25] = target: Ephrin type-A receptor 7 (Homo sapiens) (UniProt Q15375); experiment: Inhibition of human EphA7 assessed as residual activity at 1 uM relative to control
[26] = target: Mast/stem cell growth factor receptor Kit (Homo sapiens) (UniProt P10721); experiment: Inhibition of KIT (unknown origin) assessed as residual activity at 10 uM relative to control
Chain of Mast/stem cell growth factor receptor Kit (Homo sapiens) (P10721 whole entry): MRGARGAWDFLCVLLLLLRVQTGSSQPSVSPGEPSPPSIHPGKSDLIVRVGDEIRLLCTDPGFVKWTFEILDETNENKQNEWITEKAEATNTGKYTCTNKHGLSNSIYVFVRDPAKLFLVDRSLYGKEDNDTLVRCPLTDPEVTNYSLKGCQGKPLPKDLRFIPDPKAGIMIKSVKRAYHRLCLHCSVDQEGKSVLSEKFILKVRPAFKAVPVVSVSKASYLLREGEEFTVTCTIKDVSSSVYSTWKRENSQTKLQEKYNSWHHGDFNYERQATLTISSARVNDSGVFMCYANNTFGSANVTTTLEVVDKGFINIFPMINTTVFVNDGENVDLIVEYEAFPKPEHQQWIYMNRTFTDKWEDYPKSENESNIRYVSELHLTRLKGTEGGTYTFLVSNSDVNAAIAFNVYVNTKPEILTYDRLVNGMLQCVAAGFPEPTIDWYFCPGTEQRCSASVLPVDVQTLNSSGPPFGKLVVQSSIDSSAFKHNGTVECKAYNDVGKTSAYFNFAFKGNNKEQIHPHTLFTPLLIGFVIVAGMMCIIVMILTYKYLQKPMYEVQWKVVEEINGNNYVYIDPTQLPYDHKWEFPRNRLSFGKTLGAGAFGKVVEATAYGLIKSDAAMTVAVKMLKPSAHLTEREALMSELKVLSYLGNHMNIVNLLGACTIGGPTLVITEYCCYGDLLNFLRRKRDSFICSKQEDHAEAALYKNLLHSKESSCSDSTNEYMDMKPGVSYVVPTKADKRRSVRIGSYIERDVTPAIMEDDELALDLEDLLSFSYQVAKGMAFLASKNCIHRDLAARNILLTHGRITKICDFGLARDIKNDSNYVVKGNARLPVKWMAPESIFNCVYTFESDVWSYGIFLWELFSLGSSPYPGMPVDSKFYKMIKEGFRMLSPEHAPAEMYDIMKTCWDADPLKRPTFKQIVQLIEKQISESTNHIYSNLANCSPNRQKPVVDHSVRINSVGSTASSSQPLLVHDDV

[27] = target: Ribosomal protein S6 kinase alpha-5 (Homo sapiens) (UniProt O75582); experiment: Inhibition of human MSK1 assessed as residual activity at 1 uM relative to control
[28] = target: Casein kinase II (Homo sapiens) (UniProt P67870+P68400+P19784); experiment: Inhibition of CK2 in human PANC1 cells assessed as reduction of Akt phosphorylation at S473 at 0.25 to 8 uM after 2 hrs by Western blot analysis; type: cell-based; details: PANC-1
Outline: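 Panc1 cells were cultured in DMEM with 10% heat-inactivated FBS and penicillin/streptomycin at 37 °C and 5% CO2. Cells were treated with a range of concentrations for 2 h, with Ly294002 as positive control. Urea-buffer lysates (20–40 µg protein) were separated on 10% SDS–PAGE and probed for pAkt (S473) and β-actin. Detection was by ECL.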

[29] = tested on: SK-MEL-5; experiment: Antiproliferative activity against human SK-MEL-5 cells after 3 days by sulforhodamine B assay; type: functional; details: SK-MEL-5, 72 h; outline: as §1
[30] = target: SRSF protein kinase 2 (Homo sapiens) (UniProt P78362); experiment: Inhibition of human SRPK2 assessed as residual activity at 1 uM relative to control
[31] = target: Mitogen-activated protein kinase kinase kinase 5 (Homo sapiens) (UniProt Q99683); experiment: Inhibition of human ASK1 assessed as residual activity at 1 uM relative to control
[32] = tested on: 786-0; experiment: Antiproliferative activity against human 786-0 cells after 3 days by sulforhodamine B assay; type: functional; details: 786-0, 72 h; outline: as §1
[33] = target: Hepatocyte growth factor receptor (Homo sapiens) (UniProt P08581); experiment: Inhibition of human Met assessed as residual activity at 1 uM relative to control
[34] = target: Casein kinase I isoform gamma-3 (Homo sapiens) (UniProt Q9Y6M4); experiment: Inhibition of human CK1gamma3 assessed as residual activity at 1 uM relative to control
Chain of Casein kinase I isoform gamma-3 (Homo sapiens) (Q9Y6M4 whole entry, looked up, canonical isoform): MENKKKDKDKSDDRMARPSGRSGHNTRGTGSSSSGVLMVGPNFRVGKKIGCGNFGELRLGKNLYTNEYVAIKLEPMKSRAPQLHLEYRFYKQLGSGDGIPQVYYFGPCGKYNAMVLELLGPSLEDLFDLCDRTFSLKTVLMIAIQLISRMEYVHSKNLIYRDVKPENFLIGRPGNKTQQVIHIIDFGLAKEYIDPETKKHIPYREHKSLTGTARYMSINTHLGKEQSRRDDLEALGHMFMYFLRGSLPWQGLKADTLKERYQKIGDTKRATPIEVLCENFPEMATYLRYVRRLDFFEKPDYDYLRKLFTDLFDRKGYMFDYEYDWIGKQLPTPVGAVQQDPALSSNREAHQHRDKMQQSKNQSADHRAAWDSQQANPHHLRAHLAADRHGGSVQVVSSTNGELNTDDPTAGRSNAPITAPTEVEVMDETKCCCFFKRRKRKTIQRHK

[35] = target: Serine/threonine-protein kinase PAK 5 (Homo sapiens) (UniProt Q9P286); experiment: Inhibition of human PAK5 assessed as residual activity at 1 uM relative to control
[36] = target: RAF proto-oncogene serine/threonine-protein kinase (Homo sapiens) (UniProt P04049); experiment: Inhibition of human c-RAF assessed as residual activity at 1 uM relative to control

For `O=C1Nc2ncccc2/C1=C1/Nc2ncccc2C1=O`, the Activity [1] was 101%, the Activity [2] was 103% and the Activity [3] was 107%. It also gave an Activity [4] of 122%, an Activity [5] of 95% and a GI50 [6] of 3320 nM. It also gave an Activity [7] of 127%, an Activity [8] of 120% and an Activity [9] of 82%. It also gave an Activity [10] of 55%, an Activity [11] of 76% and an Activity [12] of 61%. It also gave an Activity [13] of 102%, an Activity [14] of 99% and a GI50 [15] of 2120 nM. It also gave a GI50 [16] of 2190 nM, an Activity [17] of 98% and an Activity [18] of 116%. For the same compound, the Activity [19] was 125%, the Activity [20] was 70% and the Activity [21] was 69%. For the same compound, the Activity [22] was 100%, the Activity [23] was 22.63% and the Activity [24] was 95%. For the same compound, the Activity [25] was 105%, the Activity [26] was 73% and the Activity [27] was 93%. For the same compound, the inhibition [28] was “Active”, the GI50 [29] was 160 nM and the Activity [30] was 108%. It also gave an Activity [31] of 136%, a GI50 [32] of 4190 nM and an Activity [33] of 77%. For the same compound, the Activity [34] was 37%, the Activity [35] was 61% and the Activity [36] was 73%.
